The subject of data set [1] is Homo sapiens. The experiment in a line: Toxicity in patient infected with chloroquine-resistant Plasmodium vivax assessed as occurrence of vomiting at total dose of 30 mg/kg administered as three daily doses measured […]. The class given is organism-based. On the set-up: dose 30 mg/kg. The settings on record: in vivo. The essentials:
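Three daily oral doses of amodiaquine, 30 mg base/kg total, were given under observation for 60 min. Patients who vomited were withdrawn and retreated with oral quinine. Children received crushed tablet suspended in water.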

The subject of data set [2] is Plasmodium vivax. In words: Antimalarial activity against chloroquine-resistant Plasmodium vivax infected in human assessed as clearance of peripheral parasitemia at total dose of 30 mg/kg administered as three daily doses measured within 24 hrs post dose. The class given is functional. The method in brief:
(§1)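 Oral amodiaquine 30 mg base/kg total, given as three daily doses. For children, the tablet was crushed and given as a suspension in water. Primaquine […] for 14 days was withheld until day 28 if there was no G6PD deficiency.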

In data set [3] the test system is Plasmodium vivax. In words: Antimalarial activity against chloroquine-resistant Plasmodium vivax infected in human assessed as clearance of peripheral parasitemia at total dose of 30 mg/kg administered as three daily doses measured 48 hrs post dose. The class given is functional. The method in brief:
as §1

The test system of data set [4] is Homo sapiens. In words: Toxicity in patient infected with chloroquine-resistant Plasmodium vivax assessed as occurrence of anemia at total dose of 30 mg/kg administered as three daily doses measured 7 days post dose. The class given is organism-based. On the set-up: dose 30 mg/kg. The settings on record: in vivo, 168 h. The method in brief:
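Patients received oral amodiaquine 30 mg base/kg split over three daily doses, with 60-min observation after each dose. Children were given crushed tablet in water. Anemia was defined as hemoglobin <10 g/dl. Primaquine was deferred to day 28.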

For data set [5], the system named is Plasmodium vivax. In words: Antimalarial activity against chloroquine-Resistant Plasmodium vivax infected in human assessed as parasite recurrence rate at total dose of 30 mg/kg administered as three daily doses measured on day 28 post dose. The class given is functional. The method in brief:
as §1

For data set [6], the system named is Plasmodium vivax. The experiment in a line: Antimalarial activity against chloroquine-resistant Plasmodium vivax by Giemsa staining. The class given is functional, organism-based. The method in brief:
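Ex vivo P. vivax isolates came from clinic outpatients with parasitemia >5,000 μl−1 and were tested with a modified WHO microtest. Incubation ran until the drug-free control reached ≥40% schizonts. Giemsa-stained thick smears from each well were read for schizonts per 200 asexual parasites and normalized to control. IC50 was derived by nonlinear regression.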

Data set [7] relates to Homo sapiens. In words: Toxicity in human infected with chloroquine-Resistant Plasmodium vivax assessed as occurrence of nausea at total dose of 30 mg/kg administered as three daily doses. The settings on record: in vivo. The class given is organism-based. On the set-up: dose 30 mg/kg. The essentials: as §1
Data set [8] concerns Homo sapiens. In words: Toxicity in patient infected with chloroquine-resistant Plasmodium vivax assessed as occurrence of anemia at total dose of 30 mg/kg administered as three daily doses measured 28 days post dose. The settings on record: in vivo, 672 h.

Regarding `CCN(CC)Cc1cc(Nc2ccnc3cc(Cl)ccc23)ccc1O.Cl`, the Activity in data set [1] is recorded as 4.6%; in data set [2], 52%; in data set [3], 91%; in data set [4] it was 30%; in data set [5], 22.8%; in data set [7], 4.5%. Also, the Activity result in data set [8] is listed as “Non-toxic”. This compound also gave a concentration for half-maximal inhibition (IC50) in data set [6] of 11.3 nM.
`C[C@H]1[C@H](OC(=O)CCC(=O)O)O[C@@H]2O[C@@]3(C)CC[C@H]4[C@H](C)CC[C@@H]1[C@@]24OO3` [ARTESUNATE] yielded a 50% inhibitory concentration (IC50) in data set [6] of 1.29 nM.
Consider `CCN(CC)CCCC(C)Nc1ccnc2cc(Cl)ccc12` (stereo not drawn) [CHLOROQUINE], for which inhibition in data set [6] was half-maximal at 52.7 nM (IC50).
Turning to `CCCCN(CCCC)CC(O)c1cc(Cl)cc2c1-c1ccc(Cl)cc1/C2=C/c1ccc(Cl)cc1` (stereo not drawn) [LUMEFANTRINE], in data set [6], the concentration for half-maximal inhibition (IC50) worked out at 16 nM.
In data set [6], `OC(c1cc(C(F)(F)F)nc2c(C(F)(F)F)cccc12)C1CCCCN1` (stereo not drawn) [MEFLOQUINE] returned an IC50 of 8.2 nM.
Same read-out and setting: the result for `Clc1ccc2c(N3CCN(CCCN4CCN(c5ccnc6cc(Cl)ccc56)CC4)CC3)ccnc2c1` [PIPERAQUINE] reads 17.5 nM.

For the origin of these results see ChEMBL document CHEMBL1649127, “In vivo and in vitro efficacy of amodiaquine monotherapy for treatment of infection by chloroquine-resistant Plasmodium vivax” (Antimicrob Agents Chemother, 2009).
